Measurements: ChEMBL document CHEMBL4428038, “Overcoming chloroquine resistance in malaria: Design, synthesis and structure-activity relationships of novel chemoreversal agents” (Eur J Med Chem, 2016)
pEC50: −log10 of the molar value. Calls of active or inactive are those of the source. No cut-off for these calls is given here.

Columns and labels:
Plasmodium falciparum [1] = experiment: Potentiation of chloroquine-induced antimalarial activity against chloroquine-sensitive Plasmodium falciparum HB3 isolate MRA-155 assessed as reduction in chloroquine IC50 at 500 nM relative to chloroquine alone; format: functional
[2] = tested on: T1, Chloroquine resistance transporter (Plasmodium falciparum), Q9N623 [K76T]; experiment: Inhibition of CRT K76T mutant in chloroquine-resistant Plasmodium falciparum NHP4559 assessed as reversal of chloroquine resistance by measuring reduction in chloroquine IC50 at 500 nM relative to chloroquine alone
T1 sequence (whole entry): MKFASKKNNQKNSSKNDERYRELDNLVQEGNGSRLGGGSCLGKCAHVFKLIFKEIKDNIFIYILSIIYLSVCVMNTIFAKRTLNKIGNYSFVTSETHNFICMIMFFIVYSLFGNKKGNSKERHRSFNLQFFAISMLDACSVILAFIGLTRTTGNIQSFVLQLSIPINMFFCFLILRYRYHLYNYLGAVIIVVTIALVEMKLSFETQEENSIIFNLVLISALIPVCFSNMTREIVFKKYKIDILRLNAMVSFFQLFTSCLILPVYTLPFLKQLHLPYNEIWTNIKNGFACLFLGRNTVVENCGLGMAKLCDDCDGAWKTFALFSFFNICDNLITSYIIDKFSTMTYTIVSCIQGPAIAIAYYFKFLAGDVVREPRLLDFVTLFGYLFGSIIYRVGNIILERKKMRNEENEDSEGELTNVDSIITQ

[3] = tested on: T1, Chloroquine resistance transporter (Plasmodium falciparum), Q9N623 [K76T]; experiment: Inhibition of CRT K76T mutant in chloroquine/artemisinin-resistant Plasmodium falciparum NHP4773 assessed as reversal of chloroquine resistance by measuring reduction in chloroquine IC50 at 500 nM relative to chloroquine alone
Plasmodium falciparum K1 [4] = experiment: Inhibition of CRT CVIET haplotype mutant in Plasmodium falciparum K1 isolate MRA-159 infected in erythrocytes assessed as chloroquine-coumarin probe accumulation at 10 uM after 10 hrs by Hoechst 33342 staining based flow cytometry (reference value: 35.57 +/- 3.84%); format: cell-based; parameters: scale not given: the % may be the effect or the level left
Procedure, shortened: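 Infected erythrocyte cultures at 2.5% hematocrit and 7–12% parasitemia, synchronized to late-ring/early-trophozoite stage, were incubated with chloroquine-coumarin probe plus test agent for 10 h at 37 C. Cells were then washed, resuspended in PBS and read by flow cytometry (405 nm excitation, 450/50 filter). Hoechst-stained duplicate wells set parasitemia. Uptake = % infected erythrocytes fluorescent. Controls: PBS (negative), desipramine and parent compound (positive). ≥3 independent experiments; mean ± SEM.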

Plasmodium falciparum [5] = experiment: Intrinsic antimalarial activity against chloroquine-resistant Plasmodium falciparum NHP4559 harboring CRT K76T mutant assessed as reduction in parasite viability at 500 nM; format: functional, organism-based
Plasmodium falciparum K1 [6] = experiment: Inhibition of CRT CVIET haplotype mutant in chloroquine-resistant Plasmodium falciparum K1 isolate MRA-159 assessed as reversal of chloroquine resistance by measuring reduction in chloroquine IC50 at 500 nM relative to chloroquine alone
Plasmodium falciparum [7] = experiment: Intrinsic antimalarial activity against intermediate chloroquine-resistant Plasmodium falciparum 7G8 isolate MRA-154 harboring CRT SVMNT haplotype mutant assessed as reduction in parasite viability at 500 nM; format: functional, organism-based
Plasmodium falciparum [8] = experiment: Potentiation of chloroquine-induced antimalarial activity against chloroquine-sensitive Plasmodium falciparum 3D7 isolate MRA-102 assessed as reduction in chloroquine IC50 at 500 nM relative to chloroquine alone; format: functional
Plasmodium falciparum [9] = experiment: Intrinsic antimalarial activity against chloroquine/artemisinin-resistant Plasmodium falciparum ARS272 harboring CRT K76T mutant assessed as reduction in parasite viability at 500 nM; format: functional, organism-based
[10] = Resistance index, ratio of chloroquine IC50 for chloroquine-resistant Plasmodium falciparum K1 isolate MRA-159 CRT CVIET haplotype mutant to chloroquine IC50 for chloroquine-sensitive Plasmodium falciparum 3D7 isolate MRA-102 at 500 nM
Procedure, shortened: (§1)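 Chloroquine IC50 was measured with the chemoreversal agent fixed at 500 nM in K1 or 7G8 and in sensitive 3D7 (means, n = 3). The resistance ratio is the chloroquine IC50 in K1 or 7G8 divided by the chloroquine IC50 in 3D7.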

[11] = Resistance index, ratio of chloroquine IC50 for intermediate chloroquine-resistant Plasmodium falciparum 7G8 isolate MRA-154 CRT SVMNT haplotype mutant to chloroquine IC50 for chloroquine-sensitive Plasmodium falciparum 3D7 isolate MRA-102 at 500 nM; procedure, shortened: as §1
[12] = Inhibition of CRT CVIET haplotype mutant in chloroquine-resistant Plasmodium falciparum K1 isolate MRA-159 assessed as reversal of chloroquine resistance by measuring reduction in chloroquine IC50 relative to chloroquine alone
Procedure, shortened: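 Chloroquine IC50 was determined in the presence of a fixed 500 nM chemoreversal agent, against chloroquine alone. The RMI is the ratio of chloroquine IC50 with agent to chloroquine IC50 alone. Mean of n = 3; two-tailed t test versus chloroquine without agent.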

[13] = tested on: T1, Chloroquine resistance transporter (Plasmodium falciparum), Q9N623 [K76T]; experiment: Inhibition of CRT K76T mutant in chloroquine-resistant Plasmodium falciparum Dd2 isolate MRA-156 assessed as reversal of chloroquine resistance by measuring reduction in chloroquine IC50 at 500 nM relative to chloroquine alone
Plasmodium falciparum [14] = experiment: Intrinsic antimalarial activity against chloroquine-sensitive Plasmodium falciparum 3D7 isolate MRA-102 assessed as reduction in parasite viability at 500 nM; format: functional, organism-based
Plasmodium falciparum [15] = experiment: Intrinsic antimalarial activity against chloroquine-resistant Plasmodium falciparum K1 isolate MRA-159 harboring CRT CVIET haplotype mutant assessed as reduction in parasite viability at 500 nM; format: functional, organism-based
[16] = tested on: T1, Chloroquine resistance transporter (Plasmodium falciparum), Q9N623 [K76T]; experiment: Inhibition of CRT K76T mutant in chloroquine/artemisinin-resistant Plasmodium falciparum ARS272 assessed as reversal of chloroquine resistance by measuring reduction in chloroquine IC50 at 500 nM relative to chloroquine alone
Plasmodium falciparum [17] = experiment: Intrinsic antimalarial activity against chloroquine/artemisinin-resistant Plasmodium falciparum ARS233 harboring CRT K76T mutant assessed as reduction in parasite viability at 500 nM; format: functional, organism-based
[18] = tested on: Plasmodium falciparum 7G8; experiment: Inhibition of CRT SVMNT haplotype mutant in intermediate chloroquine-resistant Plasmodium falciparum 7G8 isolate MRA-154 t assessed as reversal of chloroquine resistance by measuring reduction in chloroquine IC50 at 500 nM relative to chloroquine alone
Plasmodium falciparum [19] = experiment: Intrinsic antimalarial activity against chloroquine-resistant Plasmodium falciparum Dd2 isolate MRA-156 harboring CRT K76T mutant assessed as reduction in parasite viability at 500 nM; format: functional, organism-based
Plasmodium falciparum [20] = experiment: Intrinsic antimalarial activity against chloroquine-sensitive Plasmodium falciparum HB3 isolate MRA-155 assessed as reduction in parasite viability at 500 nM; format: functional, organism-based
[21] = tested on: T1, Chloroquine resistance transporter (Plasmodium falciparum), Q9N623 [K76T]; experiment: Inhibition of CRT K76T mutant in chloroquine/artemisinin-resistant Plasmodium falciparum ARS233 assessed as reversal of chloroquine resistance by measuring reduction in chloroquine IC50 at 500 nM relative to chloroquine alone
Plasmodium falciparum [22] = experiment: Intrinsic antimalarial activity against chloroquine/artemisinin-resistant Plasmodium falciparum NHP4773 harboring CRT K76T mutant assessed as reduction in parasite viability at 500 nM; format: functional, organism-based

SMILES: NCC(c1ccccc1)c1ccccc1
- Ratio IC50 (Plasmodium falciparum [1]): 1.1
- Ratio IC50 [2]: 0.52
- Ratio IC50 [3]: 0.54
- Activity (Plasmodium falciparum K1 [4]): 56.4%
- Activity (Plasmodium falciparum [5]): inactive
- Ratio IC50 (Plasmodium falciparum K1 [6]): 0.45
- Activity (Plasmodium falciparum [7]): inactive
- Ratio IC50 (Plasmodium falciparum [8]): 1.11
- Activity (Plasmodium falciparum [9]): inactive
- Ratio IC50 [10]: 8.4
- Ratio IC50 [11]: 3.8
- pEC50 [12]: 6.70
- Ratio IC50 [13]: 0.59
- Activity (Plasmodium falciparum [14]): inactive
- Activity (Plasmodium falciparum [15]): inactive
- Ratio IC50 [16]: 0.37
- Activity (Plasmodium falciparum [17]): inactive
- Ratio IC50 [18]: 0.69
- Activity (Plasmodium falciparum [19]): inactive
- Activity (Plasmodium falciparum [20]): inactive
- Ratio IC50 [21]: 0.53
- Activity (Plasmodium falciparum [22]): inactive

SMILES: N[C@@H]1C2CCN(CC2)[C@@H]1C(c1ccccc1)c1ccccc1 (relative stereo)
- Ratio IC50 (Plasmodium falciparum [1]): 0.99
- Ratio IC50 [2]: 0.98
- Ratio IC50 [3]: 1.04
- Activity (Plasmodium falciparum K1 [4]): 52.5%
- Activity (Plasmodium falciparum [5]): inactive
- Ratio IC50 (Plasmodium falciparum K1 [6]): 0.93
- Activity (Plasmodium falciparum [7]): inactive
- Ratio IC50 (Plasmodium falciparum [8]): 1.1
- Activity (Plasmodium falciparum [9]): inactive
- Ratio IC50 [10]: 17.4
- Ratio IC50 [11]: 5.2
- Ratio IC50 [13]: 0.94
- Activity (Plasmodium falciparum [14]): inactive
- Activity (Plasmodium falciparum [15]): inactive
- Ratio IC50 [16]: 0.99
- Activity (Plasmodium falciparum [17]): inactive
- Ratio IC50 [18]: 0.93
- Activity (Plasmodium falciparum [19]): inactive
- Activity (Plasmodium falciparum [20]): inactive
- Ratio IC50 [21]: 0.97
- Activity (Plasmodium falciparum [22]): inactive

SMILES: NCC(CCN1CCC(N)CC1)(c1ccccc1)c1ccccc1
- Activity (Plasmodium falciparum K1 [4]): 58.9%
- Activity (Plasmodium falciparum [5]): inactive
- Activity (Plasmodium falciparum [7]): inactive
- Activity (Plasmodium falciparum [9]): inactive
- Activity (Plasmodium falciparum [14]): inactive
- Activity (Plasmodium falciparum [15]): inactive
- Activity (Plasmodium falciparum [17]): inactive
- Activity (Plasmodium falciparum [19]): inactive
- Activity (Plasmodium falciparum [20]): inactive
- Activity (Plasmodium falciparum [22]): inactive

SMILES: CC(C)(C)OC(=O)NC1CCN(CCC(C#N)(c2ccccc2)c2ccccc2)CC1
- Activity (Plasmodium falciparum K1 [4]): 38.8%
- Activity (Plasmodium falciparum [5]): inactive
- Activity (Plasmodium falciparum [7]): inactive
- Activity (Plasmodium falciparum [9]): inactive
- Activity (Plasmodium falciparum [14]): inactive
- Activity (Plasmodium falciparum [15]): inactive
- Activity (Plasmodium falciparum [17]): inactive
- Activity (Plasmodium falciparum [19]): inactive
- Activity (Plasmodium falciparum [20]): inactive
- Activity (Plasmodium falciparum [22]): inactive

SMILES: CC(C)(C)OC(=O)N1CCCC(NCc2ccccc2I)C1 (stereo not drawn)
- Activity (Plasmodium falciparum K1 [4]): 40.5%
- Activity (Plasmodium falciparum [5]): inactive
- Activity (Plasmodium falciparum [7]): inactive
- Activity (Plasmodium falciparum [9]): inactive
- Activity (Plasmodium falciparum [14]): inactive
- Activity (Plasmodium falciparum [15]): inactive
- Activity (Plasmodium falciparum [17]): inactive
- Activity (Plasmodium falciparum [19]): inactive
- Activity (Plasmodium falciparum [20]): inactive
- Activity (Plasmodium falciparum [22]): inactive
